Laboratory results reported in ChEMBL document CHEMBL4043089, “Allosteric Targeting of the Fanconi Anemia Ubiquitin-Conjugating Enzyme Ube2T by Fragment Screening” (J Med Chem, 2017).
Positions count from the first letter of the chain named. Active and inactive are the calls of the source. The calls are words filed in the database; no cut-off is given here.

How the values were obtained:
[1] = target: Ubiquitin-conjugating enzyme E2 D3 (Homo sapiens) (UniProt P61077); test: Inhibition of UbcH5c (unknown origin) assessed as RNF4 ubiquitination at 2.5 mM after 15 mins in presence of fluorescently-labeled […] by fluorescence assay
[2] = target: T1, Ubiquitin-conjugating enzyme E2 T (Homo sapiens) (UniProt Q9NPD8); test: Inhibition of full length N-terminal 6xHis-Smt3 tagged human Ube2T expressed in Escherichia coli BL21(DE3) assessed as FANCD2 ubiquitination at 2.5 mM after 15 mins in presence of fluorescently-labeled Ub/recombinant human E1/FANCL in 0.05% Tween20 containing buffer by fluorescence assay
T1 sequence (whole entry): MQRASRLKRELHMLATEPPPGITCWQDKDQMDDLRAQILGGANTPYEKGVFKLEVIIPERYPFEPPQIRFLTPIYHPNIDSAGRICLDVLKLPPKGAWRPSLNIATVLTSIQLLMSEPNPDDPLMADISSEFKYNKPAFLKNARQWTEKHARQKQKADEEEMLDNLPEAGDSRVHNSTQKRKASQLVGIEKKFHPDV

[3] = target: T1, Ubiquitin-conjugating enzyme E2 T (Homo sapiens); test: Inhibition of full length N-terminal 6xHis-Smt3 tagged human Ube2T expressed in Escherichia coli BL21(DE3) assessed as FANCD2 ubiquitination after 15 mins in presence of fluorescently-labeled Ub/recombinant human E1/ATP by fluorescence assay
Method in brief: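 Ube2T-driven FANCD2 monoubiquitination with E1, FANCL and fluorescently labelled ubiquitin, tested as a four-point titration. Gels were fluorescence-scanned, and the integrated intensity of the monoubiquitinated FANCD2 band was normalized to DMSO reactions. Three independent experiments, plotted as mean ± range.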

[4] = target: T1, Ubiquitin-conjugating enzyme E2 T (Homo sapiens); test: Binding affinity to [1H-15N]-labeled N-terminal 6xHis-Smt3 tagged human Ube2T (1 to 154 residues) expressed in Escherichia coli BL21(DE3) by chemical shift perturbation assay
[5] = tested on: T2, Ubiquitin-conjugating enzyme E2 T (Homo sapiens), Q9NPD8 [P73K]; test: Binding affinity to full length recombinant N-terminal 6xHis-Smt3 tagged human Ube2T P73K mutant expressed in Escherichia coli BL21(DE3) by ITC
T2 sequence (whole entry): T1 sequence (whole entry) with P73K

[6] = target: T3, Ubiquitin-conjugating enzyme E2 T (Homo sapiens, UniProt Q9NPD8); test: Binding affinity to full length N-terminal 6xHis-Smt3 tagged human Ube2T expressed in Escherichia coli BL21(DE3) by ITC
T3 sequence (Q9NPD8 whole entry): T1 sequence (whole entry)

Ubiquitin-conjugating enzyme E2 D3 (Homo sapiens), sequence (P61077 whole entry, looked up): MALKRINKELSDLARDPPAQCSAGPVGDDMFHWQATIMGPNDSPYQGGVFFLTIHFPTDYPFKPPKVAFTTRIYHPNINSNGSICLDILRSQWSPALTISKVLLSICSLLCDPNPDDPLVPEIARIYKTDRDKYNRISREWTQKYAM

SMILES	inhibition [1]	inhibition [2]	inhibition [3]	Activity [4]	Activity [5]	Kd [6] [µM]
NC(=O)C1CCCc2c1[nH]c1ccc(Cl)cc21 (configuration not stated)	inactive	Active	Dose-dependent effect	Dose-dependent effect	Active	–
NC(=O)c1ccc(-c2ccccn2)s1	–	–	–	Dose-dependent effect	–	–
N#Cc1cc(-c2ccccc2)oc1N	–	–	–	Dose-dependent effect	–	–
NCc1nc2ccccc2s1	inactive	Active	Dose-dependent effect	Dose-dependent effect	–	1300
Nc1nc(-c2ccccc2)cs1	inactive	Active	Dose-dependent effect	Dose-dependent effect	Active	–
